Assay results published in paper PMC7437931 (Journal of medicinal chemistry, 2020).
*1 amine or outer side, *2 acyl side, *3 side chain or, on linkers, in order; H or OH if unused. Where a SMILES comes first, the peptide text is derived from it. Bridges are numbered along the chain shown (N, C = ends). Triazole bridges read from a SMILES are 1,4-linked. [ ]: non-standard residue; d: D form. The star is where a group is joined. RhodamineB = CCN(CC)c1ccc2c(-c3ccccc3C(=O)*)c3ccc(=[N+](CC)CC)cc-3oc2c1; Lys(N3) = [N-]=[N+]=NCCCC[C@H](N)C(=O)O; NMeGABA = CN(CCCC(=O)[*:2])[*:1]; Pra = C#CC[C@H](N)C(=O)O

Key:
[1] = target: D570-A583 epitope of proMMP2 (Fluo-epitope) (Homo sapiens, UniProt P08253); assay: FRET binding assay; conditions: 100 nM Fluo-epitope, varying Rhod-peptide
In short: (§1)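 Fluorescein-labelled epitope held at 100 nM final and mixed with a concentration series of rhodamine-tagged cyclic peptide. Mixtures were incubated 30 min, then FRET intensity was read on a microplate reader. Each point used individually prepared triplicate samples.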

[2] = tested on: Fluo-C5 (C-terminal scrambled epitope); assay: FRET binding assay with partially scrambled epitope C5; conditions: 100 nM Fluo-epitope variation
In short: as §1

[3] = tested on: Fluo-M5 (middle segment scrambled epitope); assay: FRET binding assay with partially scrambled epitope M5; conditions: 100 nM Fluo-epitope variation
In short: as §1

[4] = tested on: Fluo-N5 (N-terminal scrambled epitope); assay: FRET binding assay with partially scrambled epitope N5; conditions: 100 nM Fluo-epitope variation
In short: as §1

[5] = target: Fluo-epitope (fluorescein-labeled D570-A583 epitope of proMMP2) (human); assay: FRET or BRET

Row | Kd [5] | Compound | binding affinity to the epitope (FRET) [1] | binding to scrambled epitope C5 (FRET) [2] | binding to scrambled epitope M5 (FRET) [3] | binding to scrambled epitope N5 (FRET) [4]
1 | – | CCN(CC)c1ccc2c(-c3ccccc3C(=O)N(C)CCCC(=O)N[C@H]3Cc4cn(nn4)CCCC[C@@H](C(N)=O)NC(=O)[C@H](Cc4ccc(O)cc4)NC(=O)[C@@H]4CCCN4C(=O)[C@H](Cc4c[nH]cn4)NC(=O)[C@@H]4CCCN4C(=O)[C@H](Cc4c[nH]c5ccccc45)NC3=O)c3ccc(=[N+](CC)CC)cc-3oc2c1 [Rhod-cy(WPHPY)] (RhodamineB-[NMeGABA][Pra]WPHPY[Lys(N3)]-NH2; triazole 2-8; N-terminus assumed) | highest binding affinity | not able to bind | retained the binding affinity | retained the binding affinity
2 | 1 nM | cy(WPHPY) (peptide) | – | – | – | –
